This is a sample that favours compounds with a hit; in the whole collection about 2.9% have one here.
HTR1A agonist = 5-HT1a (human) receptor agonism. activation, % at 10 µM. P08908. actives 0.56% (n = 65,000). AID 567. CHO 5-HT1a Ga15 NFAT-bla reporter, FRET ratio; 0% basal, 100% maximal reference agonist;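 active means activation above the screen-wide mean activation plus 3 SD, cut at about 19% in these data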
S1P1 ag-PAM = S1P1 (human) agonism or agonism potentiation | P21453 | S1P1 CRE-bla cells, forskolin, beta-lactamase FRET, potentiator mode; S1P1 agonist co-added at EC20, 2 nM; 100% = saturating reference agonist, 0% = basal | actives 0.57% (n = 56,000) | activation, % at 9.5 µM;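 active means activation above a cutoff set at the mean activation of all tested compounds plus 3 SD, cut at about 54% in these data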;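 further: forskolin at 4 µM as EC80 and the EC20 agonist is SEW2871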
Target sequence (P21453 whole entry, looked up): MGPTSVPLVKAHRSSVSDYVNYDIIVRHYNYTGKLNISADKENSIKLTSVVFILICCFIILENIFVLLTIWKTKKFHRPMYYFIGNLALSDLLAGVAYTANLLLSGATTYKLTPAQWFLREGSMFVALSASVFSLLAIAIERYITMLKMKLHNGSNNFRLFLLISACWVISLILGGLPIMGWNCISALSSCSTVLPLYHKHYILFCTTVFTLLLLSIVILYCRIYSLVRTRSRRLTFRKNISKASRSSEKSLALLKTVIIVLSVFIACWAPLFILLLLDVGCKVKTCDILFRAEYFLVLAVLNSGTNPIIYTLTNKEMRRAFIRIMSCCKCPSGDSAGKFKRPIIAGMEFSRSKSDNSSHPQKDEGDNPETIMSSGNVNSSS
5HT1a antag = 5-HT1a (human) receptor antagonism; CHO 5-HT1a Ga15 NFAT-bla reporter, antagonist mode; inhibition, % at 10 µM; actives 0.68% (n = 62,000);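 active means inhibition above the mean of all tested compounds plus 3 SD, cut at about 43% in these data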;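 further: receptor stimulated by 5-CT agonist at 100 nM near EC80; beta-lactamase reporter measured by ratiometric fluorescence of a cleavable substrate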
5HT1E ag = agonists of human 5-HT1E serotonin receptor. CHO 5-HT1E Ga15 NFAT-bla reporter, FRET; 0% DMSO wells, 100% control agonist wells. activation, % at 6 µM. actives 0.69% (n = 65,000);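 active means activation above a set limit, the screen-wide mean activation plus 3 SD, cut at about 8.5% in these data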
5HT1E antag = blocks the human 5-HT1E serotonin receptor; inhibition, % at 6 µM; AID 571; actives 0.99% (n = 65,000); P28566; CHO 5-HT1E Ga15 NFAT-bla reporter, FRET, antagonist;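 active means inhibition above a set limit, the mean inhibition across every tested compound plus 3 SD, cut at about 29% in these data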;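 further: signal is the 460 over 535 nm emission ratio of beta-lactamase substrate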
S1P3 ag = agonists of human S1P3 receptor | Q99500 | S1P3 NFAT-BLA reporter cells, agonism, FRET ratio; relative to 1 µM S1P, basal subtracted | activation, % at 4.5 µM | actives 0.1% (n = 60,000);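 active means activation above the screen-wide mean plus 3 SD, cut at about 4.5% in these data, passing the limit was not always enough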
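Benchmarks: high control 1 µM S1P / System: stable CHO line with human S1P3, Gα16, NFAT-BLA reporter / Dosing: single compound concentration, 4.5 µM final / Timing: 4 h compound at 37 °C, 2 h substrate at RT / Measured by: FRET β-lactamase substrate fluorescence, excitation 405 nm, 460/535 nm emission ratio, background-subtracted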
Of the large screens only hits and unclear results are named; the others gave an inactive call.

CS(=O)(=O)N(CC(=O)N1CCCC1)c1ccc(OCc2ccccc2)cc1	none (no result: S1P1 ag-PAM)
CCOC(=O)c1ccc(NC(=O)CSc2nnnn2CCCO)cc1	none
O=C(NC1CC1)C1C2C3C4CC5C3C5C4C12 (stereo unspecified)	none
N=c1c2c(-c3ccccc3)c(-c3ccccc3)n(Cc3ccco3)c2ncn1Cc1ccco1	5HT1a antag 57
CCOCCCNC(=O)CN1CCN(Cc2ccccc2C)C1=O	none
CN(C)CCCn1c(NC(=O)C2CCCCC2)nc2ccccc21	5HT1E ag 54 (no result: 5HT1a antag)
Cc1c(C(=O)c2no[n+]([O-])c2C(=O)c2cnn(C)c2C)cnn1C	5HT1a antag 46
COc1ccc(-n2c(Cc3cccn3C)nnc2SCC(=O)NCCc2ccccc2)cc1	none
COc1ccc(-n2nc3c(c2NC(=O)C2CCCC2)CS(=O)C3)cc1 (stereo unspecified)	none
COc1ccccc1N1CCN(c2nc(-c3ccccc3)cc(C(F)(F)F)n2)CC1	none (no result: S1P1 ag-PAM, S1P3 ag)
CS(=O)(=O)N(CC(=O)N1CCCCCC1)c1ccccc1	5HT1E ag 32
Cc1cc2nc(NC3=NCN(CCCN4CCOCC4)CN3)nc(C)c2cc1C	none
O=C(Nc1nc(-c2nc3ccccc3s2)cs1)c1ccc(S(=O)(=O)N2CCOCC2)cc1	S1P1 ag-PAM 109
Cc1nc(=O)c(-c2ccccc2)c(C)n1-c1cccc(C(=O)O)c1	none
CCN(CC)c1ccc2cc(C(=O)Nc3ccc(-n4cnnn4)c(OC)c3)c(=O)oc2c1	none
Cc1cc(-c2cc(-c3ccc(Cl)cc3)nc(N)c2C#N)co1	HTR1A agonist 41 (no result: 5HT1a antag)
COc1cccc(C(c2nnnn2Cc2ccco2)N2CCN(c3cccc(C)c3C)CC2)c1OC (stereo unspecified)	5HT1a antag 52
O=C(COC(=O)c1ccccc1Oc1ccccc1)NC1CCS(=O)(=O)C1 (stereo unspecified)	none
Cc1cc(C)c(C#N)c(=N)o1	none (no result: S1P1 ag-PAM, S1P3 ag)
CCC(Sc1nncn1C)C(=O)Nc1ccccc1OC (stereo unspecified)	none
O=c1nc(-c2ccccc2)c2ccccc2[nH]1	none
Cn1nnc(-c2ccc(OCc3ccccc3F)cc2)n1	5HT1E ag 13 (no result: S1P1 ag-PAM)
c1ccc(N2CCN(Cc3cn4cccnc4n3)CC2)cc1	5HT1E ag 59
Cc1nc(=O)c(-c2ccccc2)c(C)n1-c1ccc(O)c(C(=O)O)c1	HTR1A agonist 22 (no result: S1P1 ag-PAM)
COc1cccc(OCCOCCNCCO)c1	HTR1A agonist 42
COc1ccc(N2C(=O)CC(Sc3nnc(-c4ccccc4)o3)C2=O)cc1 (stereo unspecified)	5HT1a antag 47
O=C(O)COc1ccc(-c2nnn(CC(=O)O)n2)cc1	none (no result: S1P1 ag-PAM)
COC(=O)c1cn(C(=O)c2ccco2)c2ccccc12	none
c1ccc(N2CCN(Cc3ccnc4ccccc34)CC2)cc1	S1P1 ag-PAM 78
CN(C)CCOc1ccccc1Cc1ccccc1	5HT1E ag 16 (no result: 5HT1a antag)
COC(=O)c1[nH]c2cc(OC)ccc2c1NC(=O)c1ccc2c(c1)OCO2	HTR1A agonist 115 (no result: S1P1 ag-PAM, S1P3 ag)
Cc1nc(NC2=NCN(CCCN3CCOCC3)CN2)nc2c(C)cccc12	5HT1E ag 15
C=CCn1c(SCC(=O)c2cccs2)nc2sc(CC)cc2c1=O	S1P1 ag-PAM 93
O=C1CC(Sc2nnc(-c3ccccc3O)o2)C(=O)N1c1ccccc1 (stereo unspecified)	none
CCCCn1c(=O)[nH]c(=O)c2c1nc(-c1ccncc1)n2CCOC	HTR1A agonist 270
Cc1nnc(SCC(=O)NCc2ccc3c(c2)OCO3)[nH]c1=O	none
COC(=O)Nc1nc(C)c(C(=O)N(C)C)s1	HTR1A agonist 19
CCn1c(C(=O)N2CCC(C(=O)NCc3ccc4c(c3)OCO4)CC2)cc2sccc21	HTR1A agonist 20
CN1CCCc2cc3c(C(F)(F)F)cc(=O)oc3nc21	5HT1E antag 41 (no result: S1P1 ag-PAM)
O=C1CC(c2cccnc2)c2cc3c(cc2N1)OCO3 (stereo unspecified)	none
CCCCOc1ccc(-c2nnn(CC(=O)NCc3ccco3)n2)cc1	5HT1E antag 29
O=C1NCCN1C(=O)N(c1ccccc1)c1ccccc1	none
Cc1cc(C)n(-c2nc(NC(C)C)nc(NC(C)C)n2)n1	5HT1E antag 30
CCOC(=O)C1CCN(C(=O)Cc2c(C(=O)O)n(C)c3ccccc23)CC1	5HT1E ag 117
CC(=O)c1c(C)[nH]c(C(=O)OCc2nnc(-c3ccccc3)o2)c1C	5HT1E antag 35
COc1ccc(C2(C(F)(F)F)NC(=O)N(C)C(=O)N2C)cc1 (stereo unspecified)	none (no result: S1P1 ag-PAM, S1P3 ag)
OCCNc1nc(N2CCN(Cc3ccccc3)CC2)nc2ccccc12	none
O=C(CCN1CCCC1Cc1ccccc1)c1ccc2c(c1)OCCO2 (stereo unspecified)	5HT1E ag 8.9 (no result: 5HT1a antag)
Cc1ccc(-n2nnnc2SCc2nnc(-c3ccccc3Br)o2)c(C)c1	none
CCOc1ccccc1CN(Cc1ccco1)S(=O)(=O)c1ccc(-n2cnnn2)c(OC)c1	5HT1a antag 54
CC(C)CCNC(=O)Cn1c(=O)oc2cc(S(=O)(=O)N3CCc4ccccc43)ccc21	5HT1E antag 35
CCCOc1ccc2nc(NC(=O)OC)[nH]c2c1	5HT1E antag 73 (no result: 5HT1a antag)
Nc1nc(CSCc2ccccc2)nc(N2CCOCC2)n1	none
COc1cc2c(cc1OC)CN(Cc1cccs1)CC2	5HT1E ag 13
Cc1cc(C(F)(F)F)nc(Nc2nc(C)c3ccccc3n2)n1	none
CCOc1ccc(CCNC(=O)CN2CCN(Cc3ccccc3C)C2=O)cc1OCC	HTR1A agonist 47
Cn1cc(/C(Cc2ccccc2)=N\O)c2ccccc21	5HT1E ag 57
CC(=O)Nc1nc2ccccc2n1CCN(C)C	none
CCOC(=O)c1oc2ccccc2c1CSc1nnnn1-c1ccc(C)cc1	none
Cn1ncc(N)c1C(=O)Nc1cccc(C(F)(F)F)c1	HTR1A agonist 45
CCCNC(=O)NC(C(=O)OC)C12CC3CC(CC(C3)C1)C2 (stereo unspecified)	none
O=c1cc(-c2ccccc2)[nH]c2ccccc12	5HT1E antag 53
O=C(O)CC(c1ccc(Cl)cc1)n1cccc1 (stereo unspecified)	none
CC(=O)c1ccc(N2CCN(C(=O)CCCn3c(=S)[nH]c4cc5c(cc4c3=O)OCO5)CC2)cc1	none (no result: S1P1 ag-PAM, S1P3 ag)
C=CCn1c(SCC(=O)N2CCN(C(=O)c3ccco3)CC2)nc2sc(CC)cc2c1=O	none
CCOC(=O)C1CCCN(CC(=O)NC2CC2)C1 (stereo unspecified)	HTR1A agonist 22
CN1CCN(S(=O)(=O)c2ccc(NC(=O)c3cccs3)cc2)CC1	none

Source: PubChem BioAssay
